Laboratory results taken from ChEMBL document CHEMBL2434964, “Novel 1H-pyrrolo[2,3-b]pyridine derivative nortopsentin analogues: synthesis and antitumor activity in peritoneal mesothelioma experimental models” (J Med Chem, 2013).
The source made the active and inactive calls. The rule behind the calls is not given here.

Experiments:
STO [1] = assay: Induction of apoptosis in human STO cells assessed as increase in caspase 3 activation at 3 to 6 nM hrs by DEVD-pNA substrate-based spectrofluorometric analysis relative to control; type: functional, cell-based
Meso2 [2] = assay: Induction of apoptosis in human Meso2 cells assessed as increase in caspase 3 activation at 12 to 24 […] hrs by DEVD-pNA substrate-based spectrofluorometric analysis relative to control; type: functional, cell-based
Homo sapiens = species on record: Homo sapiens; assay: (§1) Cytotoxicity against human cells Meso2 assessed as growth inhibition after 72 hrs by MTS assay; type: functional, cell-based
How it was run: (§2)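 Log-phase cells, 4500 per well, plated 24 h, then given 0.1–100 μM compound for 72 h; vehicle (DMSO) controls. MTS read-out at 490 nm as % of DMSO-treated cells. IC50 taken graphically from the dose-response curve. Eight replicates; mean ± SD of at least three independent experiments.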

[3] = as §1; type: functional, cell-based; details: Meso2, 72 h; how it was run: as §2
STO [4] = assay: (§3) Cytotoxicity against human STO cells assessed as growth inhibition after 72 hrs by MTS assay; type: functional, cell-based; how it was run: as §2
[5] = as §3; type: functional, cell-based; how it was run: as §2
[6] = Cytotoxicity against human W138 cells assessed as growth inhibition after 72 hrs by MTS assay; type: cell-based; details: WI-38, 72 h; how it was run: as §2
Meso2 [7] = assay: Induction of apoptosis in human Meso2 cells assessed as chromatin condensation at IC50 by fluorescence microscopy relative to control; type: functional, cell-based; details: TDE = time-dependent effect
[8] = Cell cycle arrest in human STO cells assessed as accumulation at G2/M phase at IC50 after 48 hrs by propidium iodide staining-based FACS-flow cytometry relative to control; type: functional
[9] = molecular target: Glycogen synthase kinase-3 beta (Homo sapiens, UniProt P49841); assay: Inhibition of human GSK-3 beta after 30 mins by fluorescence assay
Chain of Glycogen synthase kinase-3 beta (P49841 whole entry): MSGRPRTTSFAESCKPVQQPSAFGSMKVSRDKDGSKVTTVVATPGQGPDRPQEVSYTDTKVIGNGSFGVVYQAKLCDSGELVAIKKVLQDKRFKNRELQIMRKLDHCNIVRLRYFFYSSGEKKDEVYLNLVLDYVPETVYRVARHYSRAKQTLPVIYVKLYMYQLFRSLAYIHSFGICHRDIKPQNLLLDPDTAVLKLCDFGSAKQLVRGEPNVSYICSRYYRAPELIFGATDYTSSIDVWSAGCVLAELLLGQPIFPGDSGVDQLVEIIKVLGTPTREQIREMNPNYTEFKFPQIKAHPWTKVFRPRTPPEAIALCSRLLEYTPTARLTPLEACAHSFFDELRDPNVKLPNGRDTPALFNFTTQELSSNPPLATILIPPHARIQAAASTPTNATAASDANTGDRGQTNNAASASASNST
How it was run: (§4)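 Recombinant kinases (CDK1/cyclin B; GSK3β) in Omnia fluorescence assay with peptide substrate, ATP and DTT in kinase buffer, run 30 min at 30°C. Compound range 0.05-50 μM. Fluorescence read at ex 360/em 485 nm. IC50 taken graphically; mean ± SD of three independent experiments.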

[10] = Antitumor activity against human STO cells xenografted in athymic nude mouse assessed as tumor volume inhibition at 25 mg/kg, ip qd for 4 to 5 days per week for 3 weeks measured on day 17 post dose; type: functional; details: route intraperitoneal
How it was run: (§5)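 Female athymic Swiss nude mice, 8-10 weeks old; 10⁷ exponentially growing STO cells injected s.c. into right flank. Dosing i.p. qdx4-5/wx3w, starting the day after cell injection. Tumor volume = d²xD/2. TVI% = 100-(mean TV treated/mean TV control x 100), read 17 days after end of treatment (day 35). Two-tailed Student's t test.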

[11] = Induction of apoptosis in human Meso2 cells assessed as increase in caspase 9 activation at IC80 after 72 hrs by LEHD-pNA substrate-based spectrofluorometric analysis relative to control; type: functional
How it was run: (§6)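 Cells exposed 72 h at IC80, with 1% (v/v) DMSO controls. Caspase-9 activity read as LEHD-pNA cleavage and caspase-3 as DEVD-pNA cleavage, by spectrofluorometry (ex 380 nm/em 460 nm), reported as rfu. Mean ± SD of at least three experiments.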

[12] = Induction of apoptosis in human STO cells assessed as increase in caspase 3 activation at IC80 after 72 hrs by DEVD-pNA substrate-based spectrofluorometric analysis relative to control; type: functional; how it was run: as §6
[13] = Induction of apoptosis in human STO cells assessed as increase in caspase 9 activation at IC80 after 72 hrs by LEHD-pNA substrate-based spectrofluorometric analysis relative to control; type: functional; how it was run: as §6
[14] = molecular target: Cyclin-dependent kinase 1/cyclin B1 (Homo sapiens) (UniProt P06493+P14635); assay: Inhibition of CDK1/cyclin B in human STO cells using histone H1 as substrate assessed as histone H1 phosphorylation preincubated at IC50 by immunoprecipitate-based densitometric analysis; type: cell-based; details: TDE = time-dependent effect
Chain of Cyclin-dependent kinase 1/cyclin B1 (Homo sapiens) (P06493 whole entry, looked up): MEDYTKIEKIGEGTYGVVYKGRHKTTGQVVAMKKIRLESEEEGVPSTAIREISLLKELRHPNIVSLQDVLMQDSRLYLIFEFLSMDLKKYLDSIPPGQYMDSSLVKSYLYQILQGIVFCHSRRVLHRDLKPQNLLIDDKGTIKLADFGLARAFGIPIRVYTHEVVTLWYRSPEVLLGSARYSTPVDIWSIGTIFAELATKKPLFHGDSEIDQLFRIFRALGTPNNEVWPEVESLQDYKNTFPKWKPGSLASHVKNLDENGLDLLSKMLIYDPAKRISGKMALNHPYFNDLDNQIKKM
Chain of Cyclin-dependent kinase 1/cyclin B1 (Homo sapiens) (P14635 whole entry, looked up): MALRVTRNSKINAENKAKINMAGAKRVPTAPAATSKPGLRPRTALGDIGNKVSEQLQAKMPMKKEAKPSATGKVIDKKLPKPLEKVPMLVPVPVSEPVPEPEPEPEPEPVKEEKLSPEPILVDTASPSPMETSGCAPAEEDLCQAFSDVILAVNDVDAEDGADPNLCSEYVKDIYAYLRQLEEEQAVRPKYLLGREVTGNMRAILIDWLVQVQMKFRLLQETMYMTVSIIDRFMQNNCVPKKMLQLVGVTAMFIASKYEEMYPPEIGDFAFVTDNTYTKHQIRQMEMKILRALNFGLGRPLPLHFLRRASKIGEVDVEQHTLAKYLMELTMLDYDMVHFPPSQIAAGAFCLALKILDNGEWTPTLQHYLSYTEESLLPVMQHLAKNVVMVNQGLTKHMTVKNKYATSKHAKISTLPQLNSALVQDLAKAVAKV
How it was run: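 STO cells exposed at IC50 for 24, 48 and 72 h, with DMSO controls. Lysates immunoprecipitated with anti-cyclin B1, 4 h at 4°C. Precipitates incubated 20 min at 30°C with 3 μg histone H1, MgCl₂, cold ATP and [γ32P]ATP, pH 7.5. Products run on 12% SDS gel and quantified by densitometry as % of DMSO control.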

STO [15] = assay: Induction of apoptosis in human STO cells assessed as inhibition of survivin phosphorylation at Thr34 at IC50 by Western blotting analysis; type: functional, cell-based
Mus musculus [16] = assay: Toxicity in athymic nude mouse xenografted with human STO cells assessed as body weight loss at 25 mg/kg, ip qd for 4 to 5 days per week for 35 days measured on day 17 post dose; type: organism-based; parameters: dose 25 mg/kg, route intraperitoneal; details: in vivo, in the assay text read “for 3 weeks measured on day 35” for “for 35 days measured on day 17 post dose”
How it was run: (§7)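 Female athymic Swiss nude mice bearing s.c. STO flank xenografts (10⁷ cells). Dosing i.p. qdx4-5/wx3w, starting the day after cell injection. Toxicity recorded as % body weight loss and lethal toxicity. Deaths in treated mice before the first control death were counted as toxic.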

STO [17] = assay: Induction of apoptosis in human STO cells assessed as chromatin condensation at IC50 by fluorescence microscopy relative to control; type: functional, cell-based; details: TDE = time-dependent effect
[18] = molecular target: Cyclin-dependent kinase 1/cyclin B1 (Homo sapiens, UniProt P06493); assay: Inhibition of human recombinant CDK1/cyclin B after 30 mins by fluorescence assay; type: protein-complex assay; how it was run: as §4
Chain of Cyclin-dependent kinase 1/cyclin B1 (P06493 whole entry): as the sequence (P06493 whole entry, looked up) above
Chain of Cyclin-dependent kinase 1/cyclin B1 (P14635 whole entry, further chain): as the sequence (P14635 whole entry, looked up) above

[19] = Cell cycle arrest in human Meso2 cells assessed as accumulation at G2/M phase at IC50 after 72 hrs by propidium iodide staining-based FACS-flow cytometry relative to control; type: functional
Mus musculus [20] = assay: Toxicity in athymic nude mouse xenografted with human STO cells assessed as mortality at 25 mg/kg, ip qd for 4 to 5 days per week for 3 weeks measured on day 17 post dose; type: organism-based; parameters: dose 25 mg/kg, route intraperitoneal; details: in vivo
How it was run: (§8)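 Female athymic Swiss nude mice, 8-10 weeks old, given 10⁷ exponentially growing STO cells s.c. in the right flank. Dosing i.p. qdx4-5/wx3w, starting the day after cell injection. Toxicity was scored as body weight loss and lethal toxicity, reported as toxic deaths per treated group (n=8). Deaths in treated mice before the first control death were counted as toxic.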

[21] = Cell cycle arrest in human STO cells assessed as accumulation at G2/M phase at IC50 after 72 hrs by propidium iodide staining-based FACS-flow cytometry relative to control; type: functional
[22] = Cell cycle arrest in human STO cells assessed as reduction of cells at G1 phase at IC50 after 48 to 72 hrs by propidium iodide staining-based FACS-flow cytometry relative to control; type: functional
[23] = Induction of apoptosis in human Meso2 cells assessed as increase in caspase 3 activation at IC80 after 72 hrs by DEVD-pNA substrate-based spectrofluorometric analysis relative to control; type: functional; how it was run: as §6
[24] = Cell cycle arrest in human STO cells assessed as increase in sub-G1 phase accumulation at IC50 after 72 hrs by propidium iodide staining-based FACS-flow cytometry relative to control; type: functional
STO [25] = assay: Induction of apoptosis in human STO cells assessed as DNA fragmentation at IC50 by fluorescence microscopy relative to control; type: functional, cell-based; details: TDE = time-dependent effect
[26] = Cell cycle arrest in human Meso2 cells assessed as reduction of cells at G1 phase at IC50 after 48 to 72 hrs by propidium iodide staining-based FACS-flow cytometry relative to control; type: functional
[27] = Cell cycle arrest in human Meso2 cells assessed as increase in sub-G1 phase accumulation at IC50 after 72 hrs by propidium iodide staining-based FACS-flow cytometry relative to control; type: functional
Meso2 [28] = assay: Induction of apoptosis in human Meso2 cells assessed as DNA fragmentation at IC50 by fluorescence microscopy relative to control; type: functional, cell-based; details: TDE = time-dependent effect
[29] = Cell cycle arrest in human Meso2 cells assessed as accumulation at G2/M phase at IC50 after 48 hrs by propidium iodide staining-based FACS-flow cytometry relative to control; type: functional
STO [30] = assay: Induction of apoptosis in human STO cells assessed as increase in caspase 3 activation at 0.3 to 0.6 uM hrs by DEVD-pNA substrate-based spectrofluorometric analysis relative to control; type: functional, cell-based
STO [31] = assay: Induction of apoptosis in human STO cells assessed as increase in caspase 3 activation at 0.3 to 0.6 uM hrs by DEVD-pNA substrate-based spectrofluorometric analysis in presence of paclitaxel; type: functional, cell-based
Mus musculus [32] = assay: Toxicity in athymic nude mouse xenografted with human STO cells assessed as body weight loss at 50 mg/kg, ip qd for 4 to 5 days per week for 3 weeks measured on day 17 post dose; type: organism-based; parameters: dose 50 mg/kg, route intraperitoneal; details: in vivo; how it was run: as §7
Meso2 [33] = assay: Induction of apoptosis in human Meso2 cells assessed as increase in caspase 3 activation at 4 to 8 uM hrs by DEVD-pNA substrate-based spectrofluorometric analysis relative to control; type: functional, cell-based
Meso2 [34] = assay: Induction of apoptosis in human Meso2 cells assessed as increase in caspase 3 activation at 4 to 8 uM hrs by DEVD-pNA substrate-based spectrofluorometric analysis in presence of paclitaxel; type: functional, cell-based
[35] = Antitumor activity against human STO cells xenografted in athymic nude mouse assessed as tumor volume inhibition at 50 mg/kg, ip qd for 4 to 5 days per week for 3 weeks measured on day 17 post dose; type: functional; details: route intraperitoneal; how it was run: as §5
STO [36] = assay: Potentiation of paclitaxel-induced cytotoxicity in human STO cells assessed as inhibition of cell survival at 0.15 to 0.6 uM after 72 hrs by MTS assay; type: functional, cell-based
How it was run: (§9)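 Paclitaxel given for 24 h, then test compound added for 72 h more. Fixed paclitaxel:compound ratios were 1:100 in STO and 1:333 in MesoII. Survival by MTS at 490 nm. Expected additive effect taken as the product of single-agent effects. Interaction scored by Chou–Talalay combination index (<1 synergy).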

Mus musculus [37] = assay: Toxicity in athymic nude mouse xenografted with human STO cells assessed as mortality at 50 mg/kg, ip qd for 4 to 5 days per week for 3 weeks measured on day 17 post dose; type: organism-based; parameters: dose 50 mg/kg, route intraperitoneal; details: in vivo; how it was run: as §8
Meso2 [38] = assay: Potentiation of paclitaxel-induced cytotoxicity in human Meso2 cells assessed as inhibition of cell survival at 2 to 8 uM after 72 hrs by MTS assay; type: functional, cell-based; how it was run: as §9

Row | SMILES | inhibition (Homo sapiens) | IC50 [3] | inhibition (STO [4]) | IC50 [5] | IC50 [6] | Activity (Meso2 [7]) | Activity [8] | IC50 [9] | inhibition [14] | inhibition (STO [15]) | Activity (STO [17]) | IC50 [18] | Activity [19] | Activity [21] | Activity [22] | Activity [24] | Activity (STO [25]) | Activity [26] | Activity [27] | Activity (Meso2 [28]) | other results
1 | CC(=O)O[C@H]1C(=O)[C@@]2(C)[C@H]([C@H](OC(=O)c3ccccc3)[C@]3(O)C[C@H](OC(=O)[C@H](O)[C@@H](NC(=O)c4ccccc4)c4ccccc4)C(C)=C1C3(C)C)[C@]1(OC(C)=O)CO[C@@H]1C[C@@H]2O |  |  |  |  |  |  |  |  |  |  |  |  |  |  |  |  |  |  |  |  | Activity (STO [1]): Active; Activity (Meso2 [2]): Active
2 | Cn1cc(-c2nc(-c3cn(C)c4ncccc34)cs2)c2ccccc21 | Dose-dependent effect | 16.8 µM | Dose-dependent effect | 0.61 µM | 18.8 µM |  |  |  |  |  |  |  |  |  |  |  |  |  |  |  | 
3 | Cn1cc(-c2csc(-c3c[nH]c4ccc(F)cc34)n2)c2cccnc21 | Dose-dependent effect | 13.3 µM | Dose-dependent effect | 0.54 µM | 15.4 µM |  |  |  |  |  |  |  |  |  |  |  |  |  |  |  | 
4 | Cn1cc(-c2nc(-c3cn(C)c4ncccc34)cs2)c2cc(F)ccc21 | Dose-dependent effect | 4.85 µM | Dose-dependent effect | 0.43 µM | > 100 µM | tde | 33.3% | 35.7 µM | tde | Active | tde | 0.86 µM | 41.9% | 41.9% | Active | 26.5% | tde | Active | 27.9% | tde | inhibition in vivo at 25 mg/kg [10]: 58%; fold change (FC) [11]: 11.9; fold change (FC) [12]: 10; fold change (FC) [13]: 12; Activity (Mus musculus [16]): 7%; Activity (Mus musculus [20]): Non-toxic; fold change (FC) [23]: 7.8; Activity [29]: 33.3%
5 | Cn1cc(-c2nc(-c3c[nH]c4ncccc34)cs2)c2cc(F)ccc21 | Dose-dependent effect | 25.1 µM | Dose-dependent effect | 0.49 µM | > 100 µM | tde | 33.3% | 42.2 µM | tde | Active | tde | 0.89 µM | 41.9% | 41.9% | Active | 27.6% | tde | Active | 28.6% | tde | inhibition in vivo at 25 mg/kg [10]: 73%; Activity (Mus musculus [16]): 4%; Activity (Mus musculus [20]): Non-toxic; Activity [29]: 33.3%
6 | Cn1cc(-c2csc(-c3c[nH]c4ccccc34)n2)c2cccnc21 | Dose-dependent effect | 4.11 µM | Dose-dependent effect | 0.33 µM | > 100 µM | tde | 33.3% | 40.2 µM | tde | Active | tde | 0.75 µM | 41.9% | 41.9% | Active | 25.8% | tde | Active | 19.9% | tde | Activity (STO [30]): Active; Activity (STO [31]): Active; Activity (Mus musculus [32]): 1%; Activity (Meso2 [33]): Active; Activity (Meso2 [34]): Active; inhibition in vivo at 50 mg/kg [35]: 75%; inhibition (STO [36]): Active; Activity (Mus musculus [37]): Non-toxic; Activity [29]: 33.3%; inhibition (Meso2 [38]): Active
